{"source": "ChEMBL document CHEMBL4715707", "about": "“Allosteric Indole Amide Inhibitors of p97: Identification of a Novel Probe of the Ubiquitin Pathway” (ACS Med Chem Lett, 2016)", "key": {"[1]": {"biological_target": "T1, Transitional endoplasmic reticulum ATPase (Homo sapiens, UniProt P55072)", "experiment": "Inhibition of recombinant human full length Avi-tagged p97 (1 to 806 residues) expressed in Escherichia coli Rosetta 2(DE3) using 20 uM ATP as substrate incubated for 90 mins by ADP-glo assay", "in_short": "(§1)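 ADP-Glo luminescent detection of ADP formed by wild-type p97 ATPase. Enzyme was 20 nM WT p97 (indole amide series) or 10 nM (pyridine indole amide series), with ATP at 20 or 100 μM. n is the number of independent replicates, each run in duplicate or triplicate.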"}, "[2]": {"experiment": "Aqueous solubility of compound at pH 7", "type": "physicochemical", "settings": "buffer", "in_short": "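Aqueous solubility determined in PBS at pH 7.4.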"}, "[3]": {"experiment": "Metabolic stability in mouse microsomes assessed as half life", "type": "ADME, Microsome"}, "[4]": {"biological_target": "T1, Transitional endoplasmic reticulum ATPase", "experiment": "Inhibition of recombinant human full length Avi-tagged p97 (1 to 806 residues) expressed in Escherichia coli Rosetta 2(DE3) using 100 uM ATP as substrate incubated for 90 mins by ADP-glo assay", "in_short": "as §1"}, "[5]": {"experiment": "Apparent permeability across apical to basolateral side in MDCK cells", "type": "ADME, cell-based, Canis lupus familiaris", "settings": "dog", "in_short": "(§2)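 Bidirectional permeability measured across MDCK cell monolayers, reported as apparent permeability (Papp) in cm/s for each direction.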"}, "[6]": {"biological_target": "T1, Transitional endoplasmic reticulum ATPase", "experiment": "Competitive inhibition of recombinant human full length Avi-tagged p97 (1 to 806 residues) expressed in Escherichia coli Rosetta 2(DE3) using 20 uM ATP as substrate incubated for 90 mins by ADP-glo assay based Michaelis-Menten plot analysis"}, "[7]": {"experiment": "Apparent permeability across basolateral to apical side in MDCK cells", "type": "ADME, cell-based, Canis lupus familiaris", "settings": "dog", "in_short": "as §2"}, "[8]": {"biological_target": "T1, Transitional endoplasmic reticulum ATPase", "experiment": "Uncompetitive inhibition of recombinant human full length Avi-tagged p97 (1 to 806 residues) expressed in Escherichia coli Rosetta 2(DE3) using 20 uM ATP as substrate incubated for 90 mins by ADP-glo assay based Michaelis-Menten plot analysis", "in_short": "(§3)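 ATP-dependence of inhibition assessed by determining IC50 at three ATP levels (5, 20 and 100 μM) in the ADP-Glo p97 ATPase assay. Inhibition mode was assigned from the shift in IC50 with increasing ATP.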"}, "[9]": {"experiment": "Metabolic stability in human microsomes assessed as half life", "type": "ADME, Microsome"}, "[10]": {"biological_target": "T1, Transitional endoplasmic reticulum ATPase", "experiment": "Binding affinity to recombinant human full length Avi-tagged p97 (1 to 806 residues) expressed in Escherichia coli Rosetta 2(DE3) assessed as binding constant by SPR analysis"}, "[11]": {"biological_target": "T1, Transitional endoplasmic reticulum ATPase", "experiment": "Inhibition of recombinant human full length Avi-tagged p97 (1 to 806 residues) expressed in Escherichia coli Rosetta 2(DE3) using 5 uM ATP as substrate incubated for 90 mins by ADP-glo assay", "in_short": "as §3"}, "[12]": {"biological_target": "T1, Transitional endoplasmic reticulum ATPase", "experiment": "Binding affinity to recombinant human full length C-terminal Avi-tagged p97 D2 domain (461 to 806 residues) expressed in Escherichia coli Rosetta 2(DE3) assessed as binding constant by SPR analysis"}, "[13]": {"biological_target": "T1, Transitional endoplasmic reticulum ATPase", "experiment": "Binding affinity to recombinant human full length N-terminal Avi-tagged p97 ND1 domain (1 to 458 residues) expressed in Escherichia coli Rosetta 2(DE3) assessed as binding constant by SPR analysis"}}, "note": "Activity calls are given as the source filed them. No cut-off for these calls is given here.", "data": [{"smiles": "Cc1cc2cc(NC(=O)c3ncccc3N)ccc2[nH]1", "values": [{"measurement": "IC50", "setting": "[1]", "result": "> 50", "unit": "µM"}]}, {"smiles": "Cc1cc2cc(NC(=O)c3cccnc3N)ccc2[nH]1", "values": [{"measurement": "solubility", "setting": "[2]", "result": 330, "unit": "µM"}, {"measurement": "half-life", "setting": "[3]", "result": 5, "unit": "min"}, {"measurement": "IC50", "setting": "[4]", "result": 0.5, "unit": "µM"}, {"measurement": "Papp A→B", "setting": "[5]", "result": 710, "unit": "nm/s"}, {"measurement": "IC50", "setting": "[1]", "result": 2.6, "unit": "µM"}, {"measurement": "Ki", "setting": "[6]", "result": 3.5, "unit": "µM"}, {"measurement": "Papp B→A", "setting": "[7]", "result": 460, "unit": "nm/s"}, {"measurement": "Ki", "setting": "[8]", "result": 0.74, "unit": "µM"}, {"measurement": "half-life", "setting": "[9]", "result": "> 60", "unit": "min"}]}, {"smiles": "Cc1cc2cc(NC(=O)c3cnccn3)ccc2[nH]1", "values": [{"measurement": "IC50", "setting": "[1]", "result": "> 50", "unit": "µM"}]}, {"smiles": "CCc1cc2cc(NC(=O)c3nccnc3N)ccc2[nH]1", "values": [{"measurement": "IC50", "setting": "[4]", "result": 13, "unit": "µM"}]}, {"smiles": "Cc1cc2cc(NC(=O)c3nccnc3N)ccc2[nH]1", "values": [{"measurement": "Kdiss", "setting": "[10]", "result": 9.1, "unit": "µM"}, {"measurement": "IC50", "setting": "[11]", "result": 26, "unit": "µM"}, {"measurement": "solubility", "setting": "[2]", "result": 56, "unit": "µM"}, {"measurement": "IC50", "setting": "[4]", "result": 3.5, "unit": "µM"}, {"measurement": "IC50", "setting": "[1]", "result": 11.5, "unit": "µM"}, {"measurement": "Activity", "setting": "[12]", "result": "Active"}, {"measurement": "Activity", "setting": "[13]", "result": "inactive"}]}, {"smiles": "Nc1nccnc1C(=O)Nc1ccc2[nH]ccc2c1", "values": [{"measurement": "IC50", "setting": "[1]", "result": "> 50", "unit": "µM"}]}, {"smiles": "Cc1cc2cc(NC(=O)c3nccnc3N)ccc2n1C", "values": [{"measurement": "IC50", "setting": "[4]", "result": "> 50", "unit": "µM"}]}, {"smiles": "Cc1[nH]c2ccc(NC(=O)c3nccnc3N)cc2c1C", "values": [{"measurement": "IC50", "setting": "[1]", "result": "> 50", "unit": "µM"}]}]}
